This note sets out measurements from ChEMBL document CHEMBL1125638, “Design and conformational analysis of several highly potent bradykinin receptor antagonists” (J Med Chem, 1991).

pKi: −log10 of the molar value.

Experiment [1] can be described thus: Displacement of [3H]bradykinin from bradykinin receptor in guinea pig ileal membrane. The experiment is classed as cell membranes, Cavia porcellus.
In experiment [2] the test system is SV-T2. The experiment is described as follows: Binding affinity for bradykinin receptor of SV-T2 fibroblasts. In kind it is functional, cell-based. Particulars: Mus musculus, read-out: pA2 (converted); call rule not given here. The method in brief:
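Functional antagonism measured as pA2 against bradykinin-stimulated prostaglandin synthesis in SV-T2 fibroblasts, which express only B2 bradykinin receptors. Agonist activity was also checked in the same cells at concentrations up to 10 µM.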

Experiment [3] in a line: Displacement of [3H]bradykinin from bradykinin receptor of guinea pig ileal membrane; Inactive. On the set-up: species or system Cavia porcellus.

As to `NC(N)=NCCC[C@@H](N)C(=O)N[C@@H](CCCN=C(N)N)C(=O)N1CCC[C@H]1C(=O)N1C[C@@H](O)C[C@H]1C(=O)NCC(=O)N[C@@H](Cc1cccs1)C(=O)N[C@@H](CO)C(=O)N1Cc2ccccc2C[C@@H]1C(=O)N1Cc2ccccc2C[C@H]1C(=O)N[C@@H](CCCN=C(N)N)C(=O)O`, in experiment [1], the pKi is 9.42. In experiment [2], the Kb was 0.794 nM.

For `NC(N)=NCCC[C@@H](N)C(=O)N[C@@H](CCCN=C(N)N)C(=O)N1CCC[C@H]1C(=O)N1C[C@@H](O)C[C@H]1C(=O)NCC(=O)N[C@@H](Cc1cccs1)C(=O)N[C@@H](CO)C(=O)N1Cc2ccccc2C[C@@H]1C(=O)N1Cc2ccccc2C[C@@H]1C(=O)N[C@@H](CCCN=C(N)N)C(=O)O`, the pKi in experiment [1] was 6.24. Moreover, the Kb in experiment [2] is 2510 nM. Regarding `NC(N)=NCCC[C@@H](N)C(=O)N[C@@H](CCCN=C(N)N)C(=O)N1CCC[C@H]1C(=O)N1C[C@@H](O)C[C@H]1C(=O)NCC(=O)N[C@@H](Cc1cccs1)C(=O)N[C@@H](CO)C(=O)N1Cc2ccccc2C[C@@H]1C(=O)N1C2CCCC2C[C@H]1C(=O)N[C@@H](CCCN=C(N)N)C(=O)O` (stereo partly specified), in experiment [1], the pKi is 9.75. The Kb in experiment [2] was 0.398 nM. Regarding `NC(N)=NCCC[C@@H](N)C(=O)N[C@@H](CCCN=C(N)N)C(=O)N1CCC[C@H]1C(=O)N1C[C@@H](O)C[C@H]1C(=O)NCC(=O)N[C@@H](Cc1cccs1)C(=O)N[C@H]1CSSC[C@@H](C(=O)O)NC(=O)[C@H](CCCN=C(N)N)NC(=O)[C@H](Cc2ccccc2)NC(=O)[C@H]2Cc3ccccc3CN2C1=O`, the Ki entry in experiment [3] is listed as “Not Active”.

In turn, `NC(N)=NCCC[C@@H](N)C(=O)N[C@@H](CCCN=C(N)N)C(=O)N1CCC[C@H]1C(=O)N1C[C@@H](O)C[C@H]1C(=O)NCC(=O)N[C@@H](Cc1cccs1)C(=O)N[C@H]1CSSC[C@@H](C(=O)N[C@@H](CCCN=C(N)N)C(=O)O)NC(=O)[C@H](Cc2ccccc2)NC(=O)[C@@H](Cc2ccccc2)NC1=O` showed a pKi in experiment [1] of 6.06. Moreover, the Kb in experiment [2] was 3980 nM.

On to `NC(N)=NCCC[C@@H](N)C(=O)N[C@@H](CCCN=C(N)N)C(=O)N1CCC[C@H]1C(=O)N1C[C@H](O)C[C@H]1C(=O)NCC(=O)N[C@@H](Cc1ccccc1)C(=O)N[C@@H](CO)C(=O)N[C@H](Cc1ccccc1)C(=O)N[C@@H](Cc1ccccc1)C(=O)N[C@@H](CCCN=C(N)N)C(=O)O`, for which the negative logarithm of the Ki (pKi) in experiment [1] is 7.57. Moreover, the Kb in experiment [2] was 6.31 nM.
